Source: ChEMBL document CHEMBL3612041, “Combating highly resistant emerging pathogen Mycobacterium abscessus and Mycobacterium tuberculosis with novel salicylanilide esters and carbamates” (Eur J Med Chem, 2015)
pIC50: −log10 of the molar value. In brackets after ≈: the same amount, converted by molar mass.

What was measured:
[1] = system: Mycobacteroides abscessus; assay: Antimycobacterial activity against Mycobacterium abscessus ATCC 19977 after 7 days by serial dilution method; format: functional
How it was run: (§1)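 Serial dilution in in-house Sula semisynthetic medium, pH 6.5. Compounds added as DMSO solutions at 10 doses, final 0.05–100 µg/mL. Incubation at 37 °C, 7 days for M. abscessus and 28 days for M. tuberculosis strains. MIC taken as the lowest concentration giving visible growth inhibition, confirmed by CFU on drug-free Löwenstein-Jensen medium after further equal incubation. Repeated at least twice.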

[2] = Selectivity index, ratio of IC50 for human MONO-MAC-6 cells to MIC for Mycobacterium abscessus ATCC 19977; format: toxicity; conditions: read-out: Selectivity Index
[3] = system: Mycobacterium tuberculosis; assay: Antimycobacterial activity against Mycobacterium tuberculosis H37Rv ATCC 27294 after 28 days by serial dilution method; format: functional; how it was run: as §1
MONO-MAC-6 = assay: Cytostatic activity against human MONO-MAC-6 cells assessed as cell viability after 16 hrs by MTT assay; format: cell-based; conditions: MONO-MAC-6, 16 h
How it was run: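 MonoMac6 cells kept in RPMI-1640 with 10% FCS, 2 mM L-glutamine and gentamycin at 37 °C, 5% CO2. Cells plated 10⁵ per well and treated after 24 h for 16 h in serum-free RPMI (1.0 v/v% DMSO), 5×10⁻² to 10² µM. MTT at 367 µg/mL final for 3.5 h, crystals dissolved in DMSO, OD540 minus OD620. Cytotoxicity % versus untreated control fitted sigmoidally for IC50. Two independent experiments, 4–8 parallels.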

[4] = Drug level in serum-free RPMI-1640 medium treated with [4-bromo-2-[[4-(trifluoromethyl)phenyl]carbamoyl]phenyl] N-(3-chloropropyl)carbamate at 0.75 mg/ml after 6 hrs by RP-HPLC analysis; format: physicochemical
[5] = Selectivity index, ratio of IC50 for human MONO-MAC-6 cells to MIC for Mycobacterium tuberculosis H37Rv ATCC 27294; format: toxicity; conditions: read-out: Selectivity Index
[6] = Solubility of the compound in RPMI-1640/Sula media by spectrophotometric analysis; format: physicochemical
How it was run: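 Solubility measured under assay conditions in RPMI and Sula media with 1 v/v% DMSO. Undissolved compound removed on a PVDF filter. 120 µL filtrate mixed with 80 µL acetonitrile, and concentration measured spectrophotometrically.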

[7] = Drug level in serum-free RPMI-1640 medium treated with [4-bromo-2-[[4-(trifluoromethyl)phenyl]carbamoyl]phenyl] 5-chloropyrazine-2-carboxylate at 0.75 mg/ml after 29 hrs by ESI-MS spectra analysis; format: physicochemical

O=C(Nc1ccc(C(F)(F)F)cc1)c1cc(Br)ccc1O
Activity [1]: 0 CFU
MIC ([1]; Mycobacteroides abscessus, ATCC 19977, 168 h): 13.9 µM (≈ 5.01 µg/mL)
selectivity ratio [2]: 0.5
Activity [3]: 2 CFU
MIC ([3]; Mycobacterium tuberculosis, H37Rv ATCC 27294, 672 h): 1.4 µM (≈ 0.504 µg/mL)
pIC50 (MONO-MAC-6): 5.12
Drug metabolism [4]: metabolite_detected
selectivity ratio [5]: 5.4
solubility [6]: < 100 µM
Drug metabolism [7]: metabolite_detected
